The values that follow come from ChEMBL document CHEMBL4342523, “Discovery and Development of S6821 and S7958 as Potent TAS2R8 Antagonists” (J Med Chem, 2020).

Data set [1] has as its target T1, Taste receptor type 2 member 8 (Homo sapiens, UniProt Q9NYW2).
T1 sequence (Q9NYW2 whole entry): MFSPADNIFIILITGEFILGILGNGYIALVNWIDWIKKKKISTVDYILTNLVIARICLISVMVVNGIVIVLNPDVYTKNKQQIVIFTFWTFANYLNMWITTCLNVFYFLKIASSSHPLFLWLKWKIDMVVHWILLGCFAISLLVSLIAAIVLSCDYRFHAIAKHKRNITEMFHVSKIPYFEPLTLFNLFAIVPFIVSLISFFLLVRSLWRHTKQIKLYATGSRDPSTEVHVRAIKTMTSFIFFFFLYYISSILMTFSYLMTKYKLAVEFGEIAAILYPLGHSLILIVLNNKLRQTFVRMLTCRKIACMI
Briefly: Antagonist activity at recombinant human TAS2R8 stably expressed in cells co-expressing Galpha16gust44 assessed as inhibition of andrographolide-induced intracellular calcium level measured for 100 secs by fluo-4 dye based FLIPR assay. Format: functional, cell-based. In short, it runs like this: (§1)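 Recombinant cells stably expressing G16t44 chimera and TAS2R8 (clones isolated by limiting dilution), plated 24 h before assay; loaded with fluo-4 in PBS 60 min, washed, rested 15 min in dark at RT. Andrographolide agonist at its EC80, premixed with antagonist and added together; final DMSO 0.5%. Baseline read 10 s, then fluorescence followed 100 s on FLIPR.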
For orientation: A change in cytosolic calcium serves as a functional read-out for many receptors and channels.

A short description of data set [2]: Solubility of the compound in pH 7.1 buffer measured after 24 hrs. It counts as physicochemical.
Data set [3] is described as follows: Stability of the compound in pH 2.8 buffer assessed as parent compound remaining measured after 24 hrs at 100 degC. It counts as physicochemical. The conditions noted are these: read-out: Stability.
The nature of data set [4]: Stability of the compound in pH 7.1 buffer assessed as parent compound remaining measured after 24 hrs at 100 degC. It counts as physicochemical. The conditions noted are these: read-out: Stability.
Data set [5] in a line: Ratio of solubility of the compound in pH 7.1 buffer measured after 24 hrs to IC50 for antagonist activity at recombinant human TAS2R8 expressed in cells co-expressing Galpha16gust44 assessed as inhibition of andrographolide-induced intracellular calcium level. Format: cell-based.
Data set [6] can be described thus: Drug metabolism in pH <6.5 buffer assessed as S6821 formation measured under room temperature.
Data set [7] concerns the target T2, Taste receptor type 2 member 8 (Homo sapiens) (UniProt Q9NYW2).
T2 sequence (whole entry): T1 sequence (Q9NYW2 whole entry)
Briefly: Antagonist activity at recombinant human TAS2R8 stably expressed in cells co-expressing Galpha16gust44 assessed as inhibition of andrographolide-induced intracellular calcium level at 10 uM measured for 100 secs by fluo-4 dye based FLIPR assay relative to control. Format: functional, cell-based. Summed up:
as §1

Converted amounts (≈) assume the structure as drawn.

In general, IC50 refers to the concentration that gives 50% inhibition. One may read the solubility as the concentration that dissolves in the medium under given conditions. High values mean a readily soluble substance, low ones a poorly soluble substance. Consider `Cc1noc(C)c1Cn1cc(N2C(=O)CN(Cc3ccccc3)C2=O)cn1`, for which the 50% inhibitory concentration (IC50) in data set [1] was 200 nM. This molecule came in with a solubility at 24 h in data set [2] of 70 µM (≈ 25.6 µg/mL). In addition, the remaining at 24 h in data set [3] is greater than 99%; in data set [4], 60%.
In the case of `Cc1noc(C)c1Cn1cc(N2C(=O)CN(Cc3cccc(C(=O)O)c3)C2=O)cn1`, the IC50 in data set [1] was found to be 2000 nM.
For the molecule `Cc1noc(C)c1Cn1cc(N2C(=O)[C@@H](C)N(Cc3cccc(O)c3)C2=O)cn1`, the solubility at 24 h in data set [2] is 61 µM (≈ 24.1 µg/mL). Besides, in data set [5], the Ratio was 3390. Besides, the values for the remaining at 24 h in data set [3] and in data set [4] were greater than 99% and 92%, respectively.
Regarding `Cc1noc(C)c1Cn1cc(N2CCN(Cc3ccccc3)C2=O)cn1`, in data set [1], the IC50 was determined as 1000 nM.
On to `COC(=O)c1cccc(CN2CC(=O)N(c3cnn(Cc4c(C)noc4C)c3)C2=O)c1`, for which the IC50 in data set [1] stood at 100 nM.
`COc1cncc(C(=O)Nc2cnn(Cc3c(C)noc3C)c2)c1`: in data set [1], the IC50 was 800 nM.
The same measure, in the same setting: the figure for `Cc1noc(C)c1Cn1cc(N2C(=O)CNC2=O)cn1` is 900 nM; for `Cc1noc(C)c1Cn1cc(NC(=O)c2ccc3[nH]ccc3c2)cn1` it is 300 nM.
The same measure, in the same setting: the figure for `Cc1noc(C)c1Cn1cc(NS(=O)(=O)c2ccccc2)cn1` is 4000 nM.
Take `COc1ccc(C(=O)Nc2cnn(Cc3c(C)noc3C)c2)cc1`: in data set [1], the IC50 was 700 nM.
The same measure, in the same setting: the result for `Cc1cc(CN2CC(=O)N(c3cnn(Cc4c(C)noc4C)c3)C2=O)n(C)n1` reads 200 nM; that for `Cc1noc(C)c1Cn1cc(N2C(=O)C(=O)N(Cc3ccccc3)C2=O)cn1`, 2000 nM.
Regarding `Cc1noc(C)c1Cn1cc(N2C(=O)CN(Cc3ccccc3F)C2=O)cn1`, in data set [1], the IC50 turned out to be 100 nM. The solubility at 24 h in data set [2] worked out at 51 µM (≈ 19.6 µg/mL). For the same molecule, the Ratio in data set [5] was found to be 600.
For `Cc1noc(C)c1Cn1cc(NC(=O)c2ccc(O)cc2)cn1`, in data set [1], the IC50 stood at 500 nM.
On the same count and under the same terms, the result for `Cc1noc(C)c1Cn1cc(NC(=O)c2ccc3ocnc3c2)cn1` reads 3000 nM; that for `CNC(=O)c1cccc(CN2CC(=O)N(c3cnn(Cc4c(C)noc4C)c3)C2=O)c1`, 100 nM.
The molecule `Cc1noc(C)c1Cn1cc(N2C(=O)N(Cc3cccc(O)c3)C3(CC3)C2=O)cn1` displayed a solubility at 24 h in data set [2] of 31 µM (≈ 12.6 µg/mL). The Ratio in data set [5] stood at 1550. The remaining at 24 h is greater than 99% in data set [3] and 96% in data set [4].
For the molecule `Cc1noc(C)c1Cn1cc(N2Cc3ccccc3C2=O)cn1`, the IC50 in data set [1] was determined as 9000 nM.
As for `Cc1noc(C)c1Cn1cc(NC(=O)c2ccccc2O)cn1`, the IC50 in data set [1] came to 1000 nM.
On the same count and under the same terms, the figure for `Cc1noc(C)c1Cn1cc(NC(=O)c2ccccc2)cn1` is 1700 to 2000 nM.
On the same count and under the same terms, the result for `Cc1noc(C)c1Cn1cc(N2C(=O)CN(CC3CCCO3)C2=O)cn1` (stereo not drawn) reads 1000 nM.
In the case of `COc1ccccc1CN1CC(=O)N(c2cnn(Cc3c(C)noc3C)c2)C1=O`, the IC50 in data set [1] was 100 nM. In data set [2], this molecule showed a solubility at 24 h of 16 µM (≈ 6.33 µg/mL). In data set [5], the Ratio amounted to 267.
With `Cc1noc(C)c1Cn1cc(N2C(=O)[C@H](CO)N(Cc3cccc(O)c3)C2=O)cn1`, in data set [2], the concentration in solution (solubility at 24 h) was 2480 µM (≈ 1020 µg/mL). Moreover, in data set [5], the Ratio was determined as 57600. The values for the remaining at 24 h in data set [3] and in data set [4] were 53% and 2%, respectively.
As for `Cc1noc(C)c1Cn1cc(N2C(=O)CN(Cc3ccc(O)cc3)C2=O)cn1`, the IC50 in data set [1] came to 40 nM.
With `Cc1noc(C)c1Cn1cc(NC(=O)CCCc2ccccc2)cn1`, in data set [1], the IC50 came out at 800 nM.
Still for that read-out and setting: the result for `Cc1noc(C)c1Cn1cc(N2C(=O)CN(CC3CCCCC3)C2=O)cn1` reads 300 nM.
Turning to `Cc1noc(C)c1Cn1cc(N2C(=O)N(Cc3cccc(O)c3)C(C)(CO)C2=O)cn1` (stereo not drawn), the IC50 in data set [1] was found to be 100 nM. This molecule displayed a solubility at 24 h in data set [2] of 356 µM (≈ 151 µg/mL). For the same molecule, the Ratio in data set [5] came out at 2660. Further, the remaining at 24 h was greater than 99% in data set [3] and 43% in data set [4].
In the case of `Cc1noc(C)c1Cn1cc(N2C(=O)[C@H](C)N(Cc3cccc(O)c3)C2=O)cn1`, the solubility at 24 h in data set [2] was found to be 60 µM (≈ 23.7 µg/mL). Moreover, the Ratio in data set [5] was found to be 3750. Also, the remaining at 24 h in data set [3] was greater than 99%; in data set [4] it was 92%.
Regarding `Cc1noc(C)c1CN1CC(=O)N(c2cnn(Cc3c(C)noc3C)c2)C1=O`, in data set [1], the IC50 came to 400 nM.
For `COc1ncccc1C(=O)Nc1cnn(Cc2c(C)noc2C)c1`, in data set [1], the IC50 turned out to be 1100 nM.
Turning to `Cc1noc(C)c1Cn1cc(NC(=O)N(CC(=O)O)Cc2cccc(O)c2)cn1`, the Drug metabolism entry in data set [6] is reported as “Metabolite detected”.
As to `COc1cccc(C(=O)Nc2cnn(Cc3c(C)noc3C)c2)c1`, in data set [1], the IC50 was found to be 700 nM.
Take `Cc1noc(C)c1Cn1cc(NC(=O)Nc2ccccc2)cn1`: the IC50 in data set [1] worked out at 2000 nM.
For `Cc1noc(C)c1Cn1cc(NC(=O)c2cccc(O)c2)cn1`, the IC50 in data set [1] was 400 nM.
As to `COc1ccc(OC)c(C(=O)Nc2cnn(Cc3c(C)noc3C)c2)c1`, in data set [1], the IC50 came to 300 nM.
In the case of `Cc1noc(C)c1Cn1cc(NC(=O)NCc2ccccc2)cn1`, the IC50 in data set [1] was 1000 nM.
For the molecule `COc1ccc(C(=O)Nc2cnn(Cc3c(C)noc3C)c2)cc1OC`, in data set [1], the IC50 was 1000 nM.
For the molecule `Cc1noc(C)c1Cn1cc(N2C(=O)N(Cc3cccc(O)c3)C3(CCC3)C2=O)cn1`, the IC50 in data set [1] came to 40 nM. The molecule also showed a solubility at 24 h in data set [2] of 3 µM (≈ 1.26 µg/mL). In addition, the Ratio in data set [5] stood at 77. Moreover, the figures for the remaining at 24 h in data set [3] and in data set [4] were 97% and 98%, respectively.
For the molecule `Cc1noc(C)c1Cn1cc(NC(=O)c2ccccn2)cn1`, the IC50 in data set [1] came out at 2300 nM.
Same read-out and setting: the result for `Cc1noc(C)c1Cn1cc(NC(=O)CCc2ccccc2)cn1` reads 400 nM; that for `Cc1noc(C)c1Cn1cc(N2C(=O)CN(Cc3ccccc3O)C2=O)cn1`, 100 nM.
A word on the inhibition: it is how much of the control response was suppressed. For `CCSc1ncccc1C(=O)Nc1cnn(Cc2c(C)noc2C)c1`, the inhibition in data set [7] was determined as 50%. In data set [1], the IC50 was 2300 nM.
For `Cc1noc(C)c1Cn1cc(N2C(=O)c3ccccc3C2=O)cn1`, the IC50 in data set [1] was 200 nM. The molecule further gave a solubility at 24 h in data set [2] of 12 µM (≈ 3.87 µg/mL). Besides, the remaining at 24 h in data set [3] came out at 3%; in data set [4] it was 5%.
For the molecule `COc1cccc(C(=O)Nc2cnn(Cc3c(C)noc3C)c2)n1`, the IC50 in data set [1] came to 700 nM.
As for `Cc1noc(C)c1Cn1cc(NC(=O)Cc2ccccc2)cn1`, in data set [1], the IC50 worked out at 800 nM.
The same measure, in the same setting: the figure for `COc1ccccc1C(=O)Nc1cnn(Cc2c(C)noc2C)c1` is 1900 nM; for `Cc1noc(C)c1Cn1cc(N2C(=O)CN(Cc3ccccn3)C2=O)cn1` it is 1000 nM.
